Calls of active or inactive are those of the source. No cut-off for these calls is given here.

The record followed here is ChEMBL document CHEMBL4715886, “Microwave-assisted efficient synthesis of pyrazole-fibrate derivatives as stimulators of glucose uptake in skeletal muscle cells” (2021).

In the first assay the test system is L6. Kind of assay: Induction of glucose uptake in rat L6 cells harboring GLUT4-myc assessed as fold change in glucose uptake at 10 uM. In kind it is functional. The procedure, abridged: (§1)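 L6-GLUT4myc rat skeletal muscle cells were exposed once to test compound at 10 µM. Glucose uptake was read and reported as fold increase and as percent stimulation over untreated control.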
On to `CCOC(=O)C(C)Oc1ccc(-c2nc3c(cnn3-c3ccccc3)c(=O)[nH]2)cc1` (configuration not stated), for which the “fold change (FC)” value is reported as 1.34.
`CCOC(=O)CCCOc1ccc(-c2nc3c(cnn3-c3ccc(C)c(C)c3)c(=O)[nH]2)cc1`: the “fold change (FC)” value is 1.54.
On the same count and under the same terms, in the case of `CCOC(=O)C(C)Oc1ccc(-c2nc3c(cnn3-c3ccc(OC)cc3)c(=O)[nH]2)cc1` (configuration not stated) it was 1.34; in that of `CCOC(=O)C(C)(C)Oc1ccc(-c2nc3c(cnn3-c3ccccc3)c(=O)[nH]2)cc1`, 1.34.

Another assay concerns the target T1, Solute carrier family 2, facilitated glucose transporter member 4 (Rattus norvegicus) (UniProt P19357).
T1 sequence (whole entry): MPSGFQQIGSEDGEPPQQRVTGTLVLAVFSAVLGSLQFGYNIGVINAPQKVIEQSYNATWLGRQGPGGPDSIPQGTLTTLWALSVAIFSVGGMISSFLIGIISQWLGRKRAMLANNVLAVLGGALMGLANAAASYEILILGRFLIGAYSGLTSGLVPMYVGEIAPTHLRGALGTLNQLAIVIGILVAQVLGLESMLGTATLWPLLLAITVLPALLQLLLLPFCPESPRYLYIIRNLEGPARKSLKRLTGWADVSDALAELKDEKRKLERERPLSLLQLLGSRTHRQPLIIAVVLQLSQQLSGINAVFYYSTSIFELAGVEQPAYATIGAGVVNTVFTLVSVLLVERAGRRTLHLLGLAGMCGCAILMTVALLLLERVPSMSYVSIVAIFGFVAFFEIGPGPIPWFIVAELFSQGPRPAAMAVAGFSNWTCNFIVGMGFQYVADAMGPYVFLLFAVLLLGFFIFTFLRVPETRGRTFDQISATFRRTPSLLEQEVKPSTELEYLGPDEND
Description: Induction of GLUT4 translocation in rat L6 cells harboring GLUT4-myc assessed as fold change in increase of surface level GLUT4myc at 500 uM after 16 hrs. In kind it is cell-based. The method in brief:
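L6-GLUT4myc myotubes were exposed for 16 h, and cell-surface GLUT4myc level was then measured. Experiments were done in triplicate and expressed as mean ± SE, with p relative to the unstimulated control.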
Regarding `CN(C)C(=N)NC(=N)N` [METFORMIN], the fold change (FC) was found to be 1.45.

A further assay relates to L6. Description: Induction of glucose uptake in rat L6 cells harboring GLUT4-myc assessed as glucose uptake at 10 uM relative to control. Type of assay: functional. The procedure, abridged:
as §1
With `CCOC(=O)C(C)(C)Oc1ccc(-c2nc3c(cnn3-c3ccc(OC)cc3)c(=O)[nH]2)cc1`, the Activity worked out at 5%.
The same measure, in the same setting: the same measure for `CCOC(=O)C(C)Oc1ccc(-c2nc3c(cnn3-c3ccc(F)cc3)c(=O)[nH]2)cc1` (configuration not stated): 0.6%; for `CCOC(=O)CCCOc1ccc(-c2nc3c(cnn3-c3ccc(OC)cc3)c(=O)[nH]2)cc1`: 10.4%; for `CCOC(=O)C(C)Oc1ccc(-c2nc3c(cnn3-c3ccccc3)c(=O)[nH]2)cc1` (configuration not stated): 34%.
For `CCOC(=O)C(C)(C)Oc1ccc(-c2nc3c(cnn3-c3ccc(F)cc3F)c(=O)[nH]2)cc1`, the Activity was -12.8%.
Still for that read-out and setting: the same measure for `CCOC(=O)COc1ccc(-c2nc3c(cnn3-c3ccccc3)c(=O)[nH]2)cc1`: -8.6%; for `CCOC(=O)CCCOc1ccc(-c2nc3c(cnn3-c3ccc(C)c(C)c3)c(=O)[nH]2)cc1`: 54%.
The same measure, in the same setting: the same measure for `CCOC(=O)CCCOc1ccc(-c2nc3c(cnn3-c3ccc(F)cc3F)c(=O)[nH]2)cc1`: 2.9%; for `CCOC(=O)COc1ccc(-c2nc3c(cnn3-c3ccc(F)cc3F)c(=O)[nH]2)cc1`: -1.6%; for `CCOC(=O)C(C)Oc1ccc(-c2nc3c(cnn3-c3ccc(F)cc3F)c(=O)[nH]2)cc1` (configuration not stated): -14.7%.
Turning to `CCOC(=O)COc1ccc(-c2nc3c(cnn3-c3ccc(C)c(C)c3)c(=O)[nH]2)cc1`, the Activity was -16.8%.
On the same count and under the same terms, in the case of `CCOC(=O)C(C)Oc1ccc(-c2nc3c(cnn3-c3ccc(OC)cc3)c(=O)[nH]2)cc1` (configuration not stated) it was 34.4%; in that of `CCOC(=O)CCCOc1ccc(-c2nc3c(cnn3-c3ccccc3)c(=O)[nH]2)cc1`, -8.3%.
Same read-out and setting: the same measure for `CCOC(=O)C(C)(C)Oc1ccc(-c2nc3c(cnn3-c3ccc(C)c(C)c3)c(=O)[nH]2)cc1`: 12.9%; for `CCOC(=O)COc1ccc(-c2nc3c(cnn3-c3ccc(OC)cc3)c(=O)[nH]2)cc1`: 13.1%.
Same read-out and setting: in the case of `CCOC(=O)C(C)Oc1ccc(-c2nc3c(cnn3-c3ccc(F)cc3)c(=O)n2C)cc1` (configuration not stated) it was 2.9%.
Consider `CCOC(=O)C(C)Oc1ccc(-c2nc3c(cnn3-c3ccc(C)c(C)c3)c(=O)[nH]2)cc1` (configuration not stated), for which the Activity is reported as -17.2%.
The same measure, in the same setting: in the case of `CCOC(=O)C(C)(C)Oc1ccc(-c2nc3c(cnn3-c3ccccc3)c(=O)[nH]2)cc1` it was 34.4%.
Still for that read-out and setting: the same measure for `CCOC(=O)CCCOc1ccc(-c2nc3c(cnn3-c3ccc(F)cc3)c(=O)[nH]2)cc1`: 6.4%.
Same read-out and setting: in the case of `CCOC(=O)C(C)(C)Oc1ccc(-c2nc3c(cnn3-c3ccc(F)cc3)c(=O)[nH]2)cc1` it was 0.6%.
For `CCOC(=O)COc1ccc(-c2nc3c(cnn3-c3ccc(F)cc3)c(=O)[nH]2)cc1`, the Activity is 23.7%.

The target of a further assay is T1, Solute carrier family 2, facilitated glucose transporter member 4 (Rattus norvegicus). Kind of assay: Induction of GLUT4 translocation in rat L6 cells harboring GLUT4-myc assessed as increase in surface level GLUT4myc at 10 uM after 16 hrs. Type of assay: cell-based.
Consider `CCOC(=O)C(C)Oc1ccc(-c2nc3c(cnn3-c3ccccc3)c(=O)[nH]2)cc1` (configuration not stated), for which the outcome was Active.
The same measure, in the same setting: the same measure for `CCOC(=O)CCCOc1ccc(-c2nc3c(cnn3-c3ccc(C)c(C)c3)c(=O)[nH]2)cc1`: “Active”; for `CCOC(=O)C(C)Oc1ccc(-c2nc3c(cnn3-c3ccc(OC)cc3)c(=O)[nH]2)cc1` (configuration not stated): “Active”; for `CCOC(=O)C(C)(C)Oc1ccc(-c2nc3c(cnn3-c3ccccc3)c(=O)[nH]2)cc1`: “Active”.

A further assay deals with L6. Description: Induction of glucose uptake in rat L6 cells harboring GLUT4-myc assessed as fold change in glucose uptake at 500 uM. In kind it is functional. The method in brief:
(§2)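 L6-GLUT4myc skeletal muscle cells were exposed to the reference agent at 500 µM. Glucose uptake was measured as fold increase and as percent stimulation relative to untreated control.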
Regarding `CN(C)C(=N)NC(=N)N` [METFORMIN], the “fold change (FC)” value came out at 1.48.

The next assay relates to L6. Description: Induction of glucose uptake in rat L6 cells harboring GLUT4-myc assessed as glucose uptake at 500 uM relative to control. Type of assay: functional. The procedure, abridged:
as §2
As to `CN(C)C(=N)NC(=N)N` [METFORMIN], the Activity was 48%.
